Assay results published in the M2OR odorant receptor database.

Tests used:
Settings in all cases: stereoisomer not certain
OR4D6 (Homo sapiens) = OR4D6 (Homo sapiens) (UniProt Q8NGJ1)
In short: (§1)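 Values were gathered from published papers (main text and supplementary material), with extra details requested from the original authors when needed, and checked for typos and inconsistencies. Each receptor–molecule pair is called responsive (active) if the original authors judged the measured signal statistically different from baseline, and non-responsive (inactive) otherwise. Assay methods varied by source, often transient mammalian cell-line luciferase assays. Recorded details include cell line, G-protein, co-transfected protein and tags.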

OR4D6 = test system: OR4D6
Chain of OR4D6 (as listed by the source): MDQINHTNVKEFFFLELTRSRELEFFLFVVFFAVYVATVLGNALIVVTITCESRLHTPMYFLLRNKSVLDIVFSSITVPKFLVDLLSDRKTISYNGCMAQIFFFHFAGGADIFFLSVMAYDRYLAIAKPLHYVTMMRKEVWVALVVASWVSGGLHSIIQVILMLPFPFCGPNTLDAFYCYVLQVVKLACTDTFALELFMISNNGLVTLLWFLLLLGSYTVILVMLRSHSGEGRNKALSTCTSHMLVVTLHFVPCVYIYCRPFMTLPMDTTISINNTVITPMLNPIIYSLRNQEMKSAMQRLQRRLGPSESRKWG
In short: as §1

OR4D9 (Homo sapiens) = OR4D9 (Homo sapiens) (UniProt Q8NGE8)
Chain of OR4D9 (Homo sapiens) (Q8NGE8 whole entry): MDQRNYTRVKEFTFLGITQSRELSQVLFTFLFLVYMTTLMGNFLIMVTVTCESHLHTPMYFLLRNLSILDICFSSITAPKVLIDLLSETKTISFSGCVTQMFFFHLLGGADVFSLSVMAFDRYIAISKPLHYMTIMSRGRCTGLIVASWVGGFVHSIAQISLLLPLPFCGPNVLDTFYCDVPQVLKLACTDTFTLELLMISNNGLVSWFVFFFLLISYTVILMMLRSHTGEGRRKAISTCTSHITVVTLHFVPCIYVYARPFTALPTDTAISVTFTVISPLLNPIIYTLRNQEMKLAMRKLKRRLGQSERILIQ
In short: as §1

OR4E2 (Homo sapiens) = OR4E2 (Homo sapiens) (UniProt Q8NGC2)
Chain of OR4E2 (Homo sapiens) (Q8NGC2 whole entry): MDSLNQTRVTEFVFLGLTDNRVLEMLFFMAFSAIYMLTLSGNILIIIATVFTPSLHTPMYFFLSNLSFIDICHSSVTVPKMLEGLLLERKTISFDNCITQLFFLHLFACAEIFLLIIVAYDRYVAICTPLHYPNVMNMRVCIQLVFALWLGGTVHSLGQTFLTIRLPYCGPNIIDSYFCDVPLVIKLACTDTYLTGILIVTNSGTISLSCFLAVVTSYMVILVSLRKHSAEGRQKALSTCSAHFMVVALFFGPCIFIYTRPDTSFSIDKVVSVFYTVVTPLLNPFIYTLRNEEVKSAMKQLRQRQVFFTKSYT
In short: as §1

OR4E2 A119T = test system: OR4E2 A119T
Chain of OR4E2 A119T (as listed by the source, stated change not applied): as the sequence (Q8NGC2 whole entry) above, with V118M, A119T, Q234R counted along it
In short: as §1

OR4E2 = test system: OR4E2
Chain of OR4E2 (as listed by the source): as the sequence (Q8NGC2 whole entry) above, with V118M, Q234R counted along it
In short: as §1

OR4F15 (Homo sapiens) = OR4F15 (Homo sapiens) (UniProt Q8NGB8)
Chain of OR4F15 (Homo sapiens) (Q8NGB8 whole entry): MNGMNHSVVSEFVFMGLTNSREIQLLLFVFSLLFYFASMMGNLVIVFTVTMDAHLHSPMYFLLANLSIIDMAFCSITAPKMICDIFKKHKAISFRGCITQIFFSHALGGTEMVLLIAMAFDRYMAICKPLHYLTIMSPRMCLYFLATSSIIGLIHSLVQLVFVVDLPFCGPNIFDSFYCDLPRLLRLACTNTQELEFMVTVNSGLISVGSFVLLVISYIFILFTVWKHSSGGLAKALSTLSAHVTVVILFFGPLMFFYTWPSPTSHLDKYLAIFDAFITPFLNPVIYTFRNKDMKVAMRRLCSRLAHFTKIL
In short: as §1

OR4F17 (Homo sapiens) = OR4F17 (Homo sapiens) (UniProt Q8NGA8)
Chain of OR4F17 (Homo sapiens) (Q8NGA8 whole entry): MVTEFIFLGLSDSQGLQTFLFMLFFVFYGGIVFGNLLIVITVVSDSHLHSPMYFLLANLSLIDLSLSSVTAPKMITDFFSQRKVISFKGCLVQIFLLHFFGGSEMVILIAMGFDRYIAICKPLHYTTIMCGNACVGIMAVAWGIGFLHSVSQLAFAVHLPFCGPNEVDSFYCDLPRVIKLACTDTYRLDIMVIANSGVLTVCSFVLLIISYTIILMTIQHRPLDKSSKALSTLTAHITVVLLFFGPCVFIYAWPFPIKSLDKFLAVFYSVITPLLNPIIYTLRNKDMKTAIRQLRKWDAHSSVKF
In short: as §1

OR4F21 (Homo sapiens) = OR4F21 (Homo sapiens) (UniProt O95013)
Chain of OR4F21 (Homo sapiens) (O95013 whole entry): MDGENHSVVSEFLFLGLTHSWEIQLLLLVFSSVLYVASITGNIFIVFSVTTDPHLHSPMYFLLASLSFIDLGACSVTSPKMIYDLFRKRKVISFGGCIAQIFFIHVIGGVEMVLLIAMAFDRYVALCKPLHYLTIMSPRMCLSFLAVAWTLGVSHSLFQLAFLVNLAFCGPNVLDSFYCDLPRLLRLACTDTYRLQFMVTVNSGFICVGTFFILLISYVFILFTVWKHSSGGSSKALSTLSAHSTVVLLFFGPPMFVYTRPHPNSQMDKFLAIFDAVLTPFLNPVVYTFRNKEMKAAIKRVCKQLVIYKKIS
In short: as §1

OR4F3 (Homo sapiens) = OR4F3 (Homo sapiens) (UniProt Q6IEY1)
Chain of OR4F3 (Homo sapiens) (Q6IEY1 whole entry): as the sequence (O95013 whole entry) above, with F44L, I107V, K310R counted along it
In short: as §1

OR4F4 (Homo sapiens) = OR4F4 (Homo sapiens) (UniProt Q96R69)
Chain of OR4F4 (Homo sapiens) (Q96R69 whole entry): as the sequence (Q8NGA8 whole entry) above, with G15E, R221C, Q293R counted along it
In short: as §1

OR4F5 (Homo sapiens) = OR4F5 (Homo sapiens) (UniProt Q8NH21)
Chain of OR4F5 (Homo sapiens) (Q8NH21 whole entry): as the sequence (Q8NGA8 whole entry) above, with G15E, A141T, P160L counted along it
In short: as §1

OR4F5 T141A Q293R = test system: OR4F5 T141A Q293R
In short: as §1

OR4F6 (Homo sapiens) = OR4F6 (Homo sapiens) (UniProt Q8NGB9)
Chain of OR4F6 (Homo sapiens) (Q8NGB9 whole entry): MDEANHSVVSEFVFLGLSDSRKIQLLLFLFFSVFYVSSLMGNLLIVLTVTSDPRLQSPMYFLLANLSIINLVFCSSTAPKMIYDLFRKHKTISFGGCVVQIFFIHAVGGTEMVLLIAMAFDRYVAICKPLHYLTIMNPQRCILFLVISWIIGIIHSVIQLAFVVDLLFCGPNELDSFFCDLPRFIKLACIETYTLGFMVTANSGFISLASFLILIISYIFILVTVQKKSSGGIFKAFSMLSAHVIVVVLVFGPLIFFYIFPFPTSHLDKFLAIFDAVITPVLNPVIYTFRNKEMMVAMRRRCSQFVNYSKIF
In short: as §1

OR4K1 (Homo sapiens) = OR4K1 (Homo sapiens) (UniProt Q8NGD4)
Chain of OR4K1 (Homo sapiens) (Q8NGD4 whole entry): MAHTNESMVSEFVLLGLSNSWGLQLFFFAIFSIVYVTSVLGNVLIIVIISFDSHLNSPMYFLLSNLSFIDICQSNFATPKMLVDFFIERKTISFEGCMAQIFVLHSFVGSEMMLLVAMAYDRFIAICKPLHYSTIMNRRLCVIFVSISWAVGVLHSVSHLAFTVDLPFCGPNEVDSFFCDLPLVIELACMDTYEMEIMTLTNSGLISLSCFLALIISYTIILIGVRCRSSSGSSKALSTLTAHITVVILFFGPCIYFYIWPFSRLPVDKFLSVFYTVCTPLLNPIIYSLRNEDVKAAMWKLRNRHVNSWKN
In short: as §1

OR4K1 R304H = test system: OR4K1 R304H
Chain of OR4K1 R304H (as listed by the source, stated change not applied): as the sequence (Q8NGD4 whole entry) above, with R304H counted along it
In short: as §1

OR4K13 (Homo sapiens) = OR4K13 (Homo sapiens) (UniProt Q8NH42)
Chain of OR4K13 (Homo sapiens) (Q8NH42 whole entry): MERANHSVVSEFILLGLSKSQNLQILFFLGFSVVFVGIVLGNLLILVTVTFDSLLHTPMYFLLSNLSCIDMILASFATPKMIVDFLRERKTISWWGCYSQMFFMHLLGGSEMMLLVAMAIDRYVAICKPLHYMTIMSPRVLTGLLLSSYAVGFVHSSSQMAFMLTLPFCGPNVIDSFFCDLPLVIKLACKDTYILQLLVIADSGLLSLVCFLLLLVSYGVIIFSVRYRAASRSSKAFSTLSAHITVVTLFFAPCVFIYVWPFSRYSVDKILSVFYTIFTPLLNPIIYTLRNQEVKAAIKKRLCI
In short: as §1

OR4K14 (Homo sapiens) = OR4K14 (Homo sapiens) (UniProt Q8NGD5)
Chain of OR4K14 (Homo sapiens) (Q8NGD5 whole entry): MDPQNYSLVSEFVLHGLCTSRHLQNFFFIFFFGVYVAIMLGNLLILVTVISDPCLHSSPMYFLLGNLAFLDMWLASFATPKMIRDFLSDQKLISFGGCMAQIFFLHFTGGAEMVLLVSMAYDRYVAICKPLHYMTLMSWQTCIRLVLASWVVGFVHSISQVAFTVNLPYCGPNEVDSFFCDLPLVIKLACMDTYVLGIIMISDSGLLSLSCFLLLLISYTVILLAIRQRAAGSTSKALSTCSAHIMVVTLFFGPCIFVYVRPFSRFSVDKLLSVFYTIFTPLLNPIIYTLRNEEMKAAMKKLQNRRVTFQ
In short: as §1

OR4E1 (Homo sapiens) = OR4E1 (Homo sapiens) (UniProt P0C645)
Chain of OR4E1 (Homo sapiens) (P0C645 whole entry): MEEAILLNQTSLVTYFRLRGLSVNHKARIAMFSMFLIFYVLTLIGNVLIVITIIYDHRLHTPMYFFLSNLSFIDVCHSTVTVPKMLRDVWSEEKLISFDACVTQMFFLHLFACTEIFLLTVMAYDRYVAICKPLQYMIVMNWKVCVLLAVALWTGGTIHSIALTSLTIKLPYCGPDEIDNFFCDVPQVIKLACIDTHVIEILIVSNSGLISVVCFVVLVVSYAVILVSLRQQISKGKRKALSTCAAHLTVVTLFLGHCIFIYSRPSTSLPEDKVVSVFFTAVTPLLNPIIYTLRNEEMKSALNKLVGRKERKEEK
In short: as §1

OR4K15 (Homo sapiens) = OR4K15 (Homo sapiens) (UniProt Q8NH41)
Chain of OR4K15 (Homo sapiens) (Q8NH41 whole entry): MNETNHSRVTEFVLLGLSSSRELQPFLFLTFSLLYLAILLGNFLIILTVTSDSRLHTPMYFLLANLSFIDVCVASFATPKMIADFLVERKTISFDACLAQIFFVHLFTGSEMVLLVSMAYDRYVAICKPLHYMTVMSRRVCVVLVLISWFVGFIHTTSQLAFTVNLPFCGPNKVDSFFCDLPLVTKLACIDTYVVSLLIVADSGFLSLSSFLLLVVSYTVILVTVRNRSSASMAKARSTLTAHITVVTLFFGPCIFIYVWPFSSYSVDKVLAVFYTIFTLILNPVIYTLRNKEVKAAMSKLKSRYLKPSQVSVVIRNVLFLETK
In short: as §1

Measured: odorant receptor agonist call

Chain of OR4D6 (Homo sapiens) (Q8NGJ1 whole entry): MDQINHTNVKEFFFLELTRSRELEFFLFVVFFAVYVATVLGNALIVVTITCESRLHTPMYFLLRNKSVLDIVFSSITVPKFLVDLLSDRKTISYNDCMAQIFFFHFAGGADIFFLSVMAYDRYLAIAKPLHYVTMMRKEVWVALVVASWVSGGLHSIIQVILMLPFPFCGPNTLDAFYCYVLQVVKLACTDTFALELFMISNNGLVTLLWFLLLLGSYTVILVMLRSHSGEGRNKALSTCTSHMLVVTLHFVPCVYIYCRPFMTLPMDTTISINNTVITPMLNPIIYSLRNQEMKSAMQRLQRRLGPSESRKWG

C=CCOC(=O)Cc1ccccc1
inactive: OR4D6 (Homo sapiens) | OR4D6 | OR4D9 (Homo sapiens) | OR4E2 (Homo sapiens) | OR4E2 A119T | OR4E2 | OR4F15 (Homo sapiens) | OR4F17 (Homo sapiens) | OR4F21 (Homo sapiens) | OR4F3 (Homo sapiens) | OR4F4 (Homo sapiens) | OR4F5 (Homo sapiens) | OR4F5 T141A Q293R | OR4F6 (Homo sapiens) | OR4K1 (Homo sapiens) | OR4K1 R304H | OR4K13 (Homo sapiens) | OR4K14 (Homo sapiens)

Cc1c([N+](=O)[O-])c(C)c([N+](=O)[O-])c(C(C)(C)C)c1[N+](=O)[O-]
inactive: OR4D6 (Homo sapiens) | OR4D9 (Homo sapiens) | OR4E1 (Homo sapiens) | OR4E2 (Homo sapiens) | OR4F15 (Homo sapiens) | OR4F17 (Homo sapiens) | OR4F21 (Homo sapiens) | OR4F3 (Homo sapiens) | OR4F4 (Homo sapiens) | OR4F5 (Homo sapiens) | OR4F6 (Homo sapiens) | OR4K1 (Homo sapiens) | OR4K13 (Homo sapiens) | OR4K14 (Homo sapiens) | OR4K15 (Homo sapiens)
